From paper PMC8805511 (Bioorganic & medicinal chemistry letters, 2021)
Read-outs that look alike come from different tables or passages of the source. Values belong to the molecule of their own block, whether it stands above or below them.

Experiments:
[1] = T1/2 in mouse liver microsome assays; format: in vitro ADME; conditions: liver microsomes
Summary of the method: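 Test compound incubated with mouse liver microsomes at 37 °C. The amount of unmodified compound remaining was measured after 30 min as a single-point stability read. T1/2 (min) was calculated from these incubations. Dextromethorphan served as the positive control.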

solubility = format: physicochemical; conditions: excluded from further study
HeLaC3 cells = experiment: total tau; format: cell-based; conditions: 24 h, Western blot
[2] = mouse liver microsome stability, compound remaining after 30 minutes; format: in vitro ADME; conditions: unmodified compound remaining after incubation with mouse liver microsomes for 30 minutes at 37 °C
[3] = mouse liver microsome assays; cited from earlier work
tau = conditions: cited from earlier work

Molecule: CCn1c(=O)/c(=C2\Sc3cccc(Cl)c3N2C)s/c1=C\c1ccccn1 [Compound 5]
half-life [1]: ~20 min

Molecule: CCn1c(=O)/c(=C2\Sc3cccc(Cl)c3N2C)s/c1=C\c1ccncc1 [Compound 14]
solubility (solubility): poor solubility

Molecule: CCn1c(=O)/c(=C2\Sc3ccc(Cl)cc3N2C)s/c1=C\c1ccncc1 [Compound 15]
cellular stress (levels of Hsp72 and Hsp90) (HeLaC3 cells): did not activate cellular stress

Molecule: CCn1c(=O)/c(=C2\Sc3ccccc3N2C)s/c1=C\c1ccccn1 [YM-08]
Percentage at T30min [2]: below the limit of detection | half-life [3]: less than three minutes

Molecule: YM-01
concentration promoting tau degradation (tau): ~ 1 μM

Other lines, results leading:

half-life [1]: ~20 min
Molecule: CCn1c(=O)/c(=C2\Sc3ccc(Cl)cc3N2C)s/c1=C\c1ccccn1 [Compound 6]

half-life [1]: ~20 min
Molecule: CCn1c(=O)/c(=C2\Sc3cc(Cl)ccc3N2C)s/c1=C\c1ccncc1 [Compound 16]

solubility (solubility): poor solubility
Molecule: CCn1c(=O)/c(=C2\Sc3c(Cl)cccc3N2C)s/c1=C\c1ccncc1 [Compound 17]
